Experimental data from different studies.
Compare with care: the assays were run in different laboratories.
Effect on: cell growth or viability

Structure (SMILES)	cell line	technique	time	IC50 [µM]
CC(C(=O)NC1CCCC1)c1cccc(C(OC(=O)NC2CCCC2)c2ccccc2)c1 (stereo not drawn)	L1210		48 h	9.8
O=C1CCN(S(=O)(=O)c2ccc(F)cc2)CC(=O)c2ccccc2N1	L6			> 280
CC(C(=O)NC1CCCCC1)c1cccc(C(OC(=O)NC2CCCCC2)c2ccccc2)c1 (stereo not drawn)	FM3A		48 h	15
C[C@@H]1C[C@H](O)[C@]2(O)O[C@@H]3C[C@@]4(C=O)[C@@H](CC[C@@H]5[C@@H]4CC[C@]4(C)[C@@H](C6=CC(=O)OC6)CC[C@]54O)C[C@H]3O[C@@H]2O1	L6	resazurin	72 h	7.5
CC(C(=O)n1nnc2ccccc21)c1cccc(C(OC(=O)n2nnc3ccccc32)c2ccccc2)c1 (stereo not drawn)	L1210		48 h	38
C[C@@H]1C[C@@]2(N=CCS2)[C@]2(O)O[C@@H]3C[C@@]4(C=O)[C@@H](CC[C@@H]5[C@@H]4CC[C@]4(C)[C@@H](C6=CC(=O)OC6)CC[C@]54O)C[C@H]3O[C@@H]2O1	L6	resazurin	72 h	6.17
COc1cc(C(=O)c2cc3c(-c4ccccc4)c(O)ccc3o2)cc(OC)c1OC	L1210		48 h	> 50
Cc1c2oc3c(C)ccc(C(=O)N[C@@H]4C(=O)N[C@H](C(C)C)C(=O)N5CCC[C@H]5C(=O)N(C)CC(=O)N(C)[C@@H](C(C)C)C(=O)O[C@@H]4C)c3nc-2c(C(=O)N[C@@H]2C(=O)N[C@H](C(C)C)C(=O)N3CCC[C@H]3C(=O)N(C)CC(=O)N(C)[C@@H](C(C)C)C(=O)O[C@@H]2C)c(N)c1=O	GISTT1	resazurin	72 h	0.07
N.N.[Cl][Pt][Cl]	NCI-H460		48 h	21.6
COc1ccc(N(C)c2nc(Cl)nc3cccnc23)cc1F	MDA-MB-453	MTS	72 h	0.0042
CC(C(=O)N1CCCC1)c1cccc(C(OC(=O)N2CCCC2)c2ccccc2)c1 (stereo not drawn)	FM3A		48 h	35
COc1cc(C(=O)c2sc3ccccc3c2N)cc(OC)c1OC	L1210		48 h	0.35
COc1ccc2c(c1)NC(=O)CN2c1nc(Cl)nc2c1CCCC2	MDA-MB-453	MTS	72 h	0.256
CC(C(=O)N1CCCCC1)c1cccc(C(OC(=O)N2CCCCC2)c2ccccc2)c1 (stereo not drawn)	L1210		48 h	15
COc1cccc2c1C(=O)c1c(O)c3c(c(O)c1C2=O)C[C@@](O)(C(C)=O)C[C@@H]3O[C@H]1C[C@H](N)[C@H](O)[C@H](C)O1	GISTT1	resazurin	72 h	< 0.07
CC(C)=CCOc1c2occc2cc2ccc(=O)oc12	COLO 205	MTT	72 h	> 100
CC(C(=O)NCc1ccccc1)c1cccc(C(OC(=O)NCc2ccccc2)c2ccccc2)c1 (stereo not drawn)	L1210		48 h	10
CCCSc1ccc2nc(NC(=O)OC)[nH]c2c1	GISTT1	resazurin	72 h	0.3
